From article PMC11564562 (Scientific Reports, 2024)

Assays:
[1] = test system: MCF-7 breast cancer cells; assay: MTT cytotoxicity assay, MCF-7; format: cell-based; details: Homo sapiens, MCF7, 72 h, read-out: IC50 cytotoxicity against MCF-7 cells
Procedure, shortened: (§1)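 MTT assay: cells cultured at 37 °C in 5% CO2 with 10% FBS and penicillin/streptomycin, HeLa in DMEM and MCF-7 in RPMI 1640. Seeded at 5,000 cells/well and left to adhere 24 h, then exposed 72 h to 0.1, 1, 10 and 100 µM test compound, diluted from 10 mM DMSO stocks in medium. MTT (5 mg/mL) added for 3 h, formazan dissolved in DMSO, absorbance read. Blank-corrected % survival taken relative to untreated cells; IC50 calculated; mean ± SD, n = 3; doxorubicin as positive control.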

[2] = test system: Hsp90 protein level in MCF-7 cells; assay: Hsp90 protein level assay; format: cell-based, human; details: 10 µM, control (untreated) cells 5.54 ng/mL
Procedure, shortened: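 Sandwich ELISA kit quantifying intracellular Hsp90 in MCF-7 cells against untreated cells. Standards and samples incubated 2 h at 37 °C, then biotinylated antibody 1 h at 37 °C, three washes, HRP-avidin 1 h at 37 °C, washes, TMB 15–30 min at 37 °C. Stop solution added and absorbance read at 450 nm. Experiment run in triplicate (n = 3); significance set at p < 0.05.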

HeLa cells = assay: MTT cytotoxicity assay, HeLa; format: cell-based; details: Homo sapiens, 72 h, read-out: IC50 cytotoxicity against HeLa cells
Procedure, shortened: as §1

SMILES	IC50 [1] [µM]	Hsp90 protein level after treatment [2] [ng/mL]	IC50 (HeLa cells) [µM]
C=CCNC1=C2C[C@@H](C)C[C@H](OC)[C@H](O)[C@@H](C)/C=C(\C)[C@H](OC(N)=O)[C@@H](OC)/C=C\C=C(/C)C(=O)NC(=CC1=O)C2=O [17-AAG, Tanespimycin, reference compound]	0.1	–	–
COc1ccc(-c2noc(N)c2C#N)c(OC)c1 [compound 1, 5-amino-(2,4-dimethoxyphenyl) isoxazole-4-carbonitrile]	0.31	4.85	7.91
COc1ccc(-c2noc(NC(=O)c3ccccc3)c2C#N)c(OC)c1 [compound 2, N-(4-cyano-3(2,4-dimethoxyphenyl)isoxazol-5-yl) benzamide]	≥ 100	–	> 100
COc1ccc(-c2noc(NC(=O)c3ccc(Cl)cc3)c2C#N)c(OC)c1 [compound 3, N-(4-cyano-3-(2,4-dimethoxyphenyl)isoxazol-5-yl)-4-chlorobenzamide]	68.3	–	3.61
COc1ccc(-c2noc(NC(=O)c3ccc(C(F)(F)F)cc3)c2C#N)c(OC)c1 [compound 4, N-(4-cyano-3-(2,4-dimethoxyphenyl)isoxazol-5-yl)-4-(trifluoromethyl)benzamide]	50.6	2.81	19.4
COc1ccc(-c2noc(NC(=O)c3ccc(F)cc3)c2C#N)c(OC)c1 [compound 8, N-(4-cyano-3(2,4-dimethoxyphenyl)isoxazol-5-yl)-4-fluorobenzamide]	54.1	–	31.9
